The source made the active and inactive calls. The calls are words filed in the database; no cut-off is given here.
Legend:
[1] = test system: Plasmodium falciparum; test: Parasitocidal activity against ring-stage Plasmodium falciparum 3D7 assessed as minimum killing concentration incubated for 42 hrs followed by compound washout measured 72 hrs post infection in hematocrit; assay type: functional
Summary of the method: (§1)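 After drug exposure, compound removed and cultures washed 3 times with Albumax II-free RPMI-1640. Cultures then incubated a further 72 h in complete medium with fresh hematocrit. RBCs containing viable parasite counted on thin smear to class inhibition as parasitostatic or parasitocidal.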

[2] = test system: Plasmodium falciparum; test: Antimalarial activity against ring-stage Plasmodium falciparum 3D7 assessed as schizonticidal activity after 42 hrs; assay type: functional, organism-based; conditions: 3D7, 42 h
Summary of the method: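 Ring-stage P. falciparum 3D7-parasitised cells exposed to compound for 42 h. Blood smears scored for maturation of rings into trophozoites and schizonts. IC50 derived from schizont inhibition by regression analysis.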

[3] = test system: Plasmodium falciparum; test: Antimalarial activity against Plasmodium falciparum 3D7 assessed as intracellular ROS generation relative to untreated control; assay type: functional
Summary of the method: (§2)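 Parasite cultures treated with a sub-lethal concentration of compound. Intracellular ROS measured with the fluorescent probe 2',7'-dichlorofluorescein diacetate. Lipid peroxidation measured by a previously described method. Each index expressed as fold change ± SD versus untreated culture.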

[4] = test system: Plasmodium falciparum; test: Antimalarial activity against Plasmodium falciparum 3D7 assessed as lipid peroxidation after 48 hrs by spectrophotometry relative to untreated control; assay type: functional; summary of the method: as §2
[5] = test system: Plasmodium falciparum; test: Parasitostatic activity against ring-stage Plasmodium falciparum 3D7 assessed as minimum killing concentration incubated for 42 hrs followed by compound washout measured 72 hrs post infection in hematocrit; assay type: functional, organism-based; summary of the method: as §1

Structure (SMILES)	Activity [1]	IC50 [2]	fold change (FC) [3]	fold change (FC) [4]	Activity [5]
O=C(Nc1ccc(F)cc1)c1c(O)cc(-c2ccccc2)oc1=O	2.39 µM	900 nM			
O=C(Nc1ccc(O)cc1)c1c(N2CCCCC2)cc(-c2ccccc2)oc1=O	1.99 µM	765 nM	1.2	9.03	
O=C(Nc1ccc(Br)cc1)c1c(O)cc(-c2ccccc2)oc1=O	3.9 µM	750 nM			
COc1ccc(-c2cc(N3CCN(C)CC3)c(C(=O)Nc3ccc(O)cc3)c(=O)o2)cc1		1570 nM	1.99	4.88	inactive
Cc1ccc(NC(=O)c2c(O)cc(-c3ccccc3)oc2=O)cc1	38.9 µM	1420 nM			
O=C(Nc1ccc(Br)cc1)c1c(N2CCCCC2)cc(-c2ccccc2)oc1=O	0.21 µM	337 nM	1.87	4.49	
Cc1ccc(NC(=O)c2c(N3CCCCC3)cc(-c3ccccc3)oc2=O)cc1	1 µM	859 nM	1.66	11.03	

From ChEMBL document CHEMBL3085730, “Skeletal hybridization and PfRIO-2 kinase modeling for synthesis of α-pyrone analogs as anti-malarial agent” (Eur J Med Chem, 2013)
